# Results taken from ChEMBL document CHEMBL3120153, “Novel Quinoline-Based P2-P4 Macrocyclic Derivatives As Pan-Genotypic HCV NS3/4a Protease Inhibitors” (ACS Med Chem Lett, 2014).
# pEC50, pIC50: −log10 of the molar value.
# Tests used:
# [1] = AUC in rat at 5 mg/kg, po; type: ADME, organism-based; set-up: dose 5 mg/kg, route oral; details: plasma
# Summary of the method: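 Rats were dosed orally at 5 mg/kg, with the compound given in methyl cellulose vehicle.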
# [2] = system: Hepatitis C virus; assay: Antiviral activity against Hepatitis C virus genotype 1b infected in HuH7 cells assessed as reduction in replicon RNA level after 72 hrs by TaqMan-based RT-PCR analysis in presence of 10% FBS; type: functional, organism-based, Hepacivirus hominis; details: Huh-7, 72 h
# [3] = Inhibition of Hepatitis C virus genotype 1b NS3/4A protease assessed as substrate cleavage using Ac-C(Eu)DDMEEAbu(COO)ASK(QSY7)-amide as substrate incubated for 30 mins prior to substrate addition by time-resolved fluorescence assay; set-up: species or system Hepatitis C virus subtype 1b
# [4] = biological target: NS3 protease (Hepatitis C virus subtype 1b, UniProt Q0ZMF1, D168Y); assay: Inhibition of Hepatitis C virus genotype 1b NS3/4A protease D168Y mutant assessed as substrate cleavage using Ac-C(Eu)DDMEEAbu(COO)ASK(QSY7)-amide as substrate incubated for 30 mins prior to substrate addition by time-resolved fluorescence assay
# [5] = system: Hepatitis C virus; assay: Ratio of MK-5172 EC50 to compound EC50 for Hepatitis C virus genotype 3a infected in HuH7 cells after 72 hrs by TaqMan-based RT-PCR analysis; type: functional, Hepacivirus hominis, Huh-7
# [6] = Inhibition of Hepatitis C virus genotype 3a NS3/4A protease assessed as substrate cleavage using Ac-C(Eu)DDMEEAbu(COO)ASK(QSY7)-amide as substrate incubated for 30 mins prior to substrate addition by time-resolved fluorescence assay; set-up: species or system Hepatitis C virus subtype 3a
# [7] = biological target: NS3 protease (Hepatitis C virus subtype 1b, UniProt Q0ZMF1, A156V); assay: Inhibition of Hepatitis C virus genotype 1b NS3/4A protease A156V mutant assessed as substrate cleavage using Ac-C(Eu)DDMEEAbu(COO)ASK(QSY7)-amide as substrate incubated for 30 mins prior to substrate addition by time-resolved fluorescence assay
# [8] = system: Hepatitis C virus; assay: Antiviral activity against Hepatitis C virus genotype 3a infected in HuH7 cells assessed as reduction in replicon RNA level after 72 hrs by TaqMan-based RT-PCR analysis in presence of 10% FBS; type: functional, organism-based, Hepacivirus hominis; details: Huh-7, 72 h
# [9] = biological target: NS3 protease (Hepatitis C virus subtype 1b, UniProt Q0ZMF1, A156T); assay: Inhibition of Hepatitis C virus genotype 1b NS3/4A protease A156T mutant assessed as substrate cleavage using Ac-C(Eu)DDMEEAbu(COO)ASK(QSY7)-amide as substrate incubated for 30 mins prior to substrate addition by time-resolved fluorescence assay
# [10] = biological target: NS3 protease (Hepatitis C virus subtype 1b, UniProt Q0ZMF1, R155K); assay: Inhibition of Hepatitis C virus genotype 1b NS3/4A protease R155K mutant assessed as substrate cleavage using Ac-C(Eu)DDMEEAbu(COO)ASK(QSY7)-amide as substrate incubated for 30 mins prior to substrate addition by time-resolved fluorescence assay
Structure (SMILES),AUC [1],pEC50 [2],pIC50 [3],pIC50 [4],Ratio EC50 [5],pIC50 [6],pIC50 [7],pEC50 [8],pIC50 [9],pIC50 [10]
C=C[C@@H]1C[C@]1(NC(=O)[C@@H]1C[C@@H]2CN1C(=O)[C@H](C1CCCCC1)NC(=O)O[C@@H]1C[C@H]1CCCCCc1c(nc3ccccc3c1O[C@H]1C[C@H]3CC[C@@H](C1)N3C)O2)C(=O)NS(=O)(=O)C1(C)CC1,1.2 µM·h,9.21,10.40,9.57,14,9.39,9.26,9.59,9.38,10.00
C=C[C@@H]1C[C@]1(NC(=O)[C@@H]1C[C@@H]2CN1C(=O)[C@H](C1CCCCC1)NC(=O)O[C@@H]1C[C@H]1CCCCCc1c(nc3ccccc3c1OC1CCN(CC)CC1)O2)C(=O)NS(=O)(=O)C1(C)CC1,2.3 µM·h,9.28,10.52,9.68,,9.39,9.18,8.28,9.04,9.96
C=C[C@@H]1C[C@]1(NC(=O)[C@@H]1C[C@@H]2CN1C(=O)[C@H](C1CCCCC1)NC(=O)O[C@@H]1C[C@H]1CCCCCc1c(nc3ccccc3c1OC1CCNCC1)O2)C(=O)NS(=O)(=O)C1(C)CC1,0.01 µM·h,9.68,11.00,10.05,,9.92,9.62,8.11,9.68,10.70
C=C[C@@H]1C[C@]1(NC(=O)[C@@H]1C[C@@H]2CN1C(=O)[C@H](C(C)(C)C)NC(=O)O[C@@H]1C[C@H]1CCCCCc1c(nc3ccccc3c1O[C@H]1C[C@H]3CC[C@@H](C1)N3CC)O2)C(=O)NS(=O)(=O)C1(C)CC1,0.01 µM·h,9.32,11.00,10.40,,10.10,9.48,8.97,9.68,11.00
